Source: ChEMBL document CHEMBL4689842, “EUbOPEN Chemogenomics Library wave 1” (2021)

Tested on: Fibroblast
Assay: Multiplex assay against human fibroblast
Assay type: toxicity, cell-based
Summary of the method: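 Four dyes were applied at seeding to live cells: Hoechst33342, BioTracker Green Microtubule Cytoskeleton Dye, MitoTracker Red and Annexin V Alexa Fluor 680. Imaging after compound addition used a CQ1 microscope at 37°C and 5% CO2. CellPathfinder machine-learning gating then sorted cells into Hoechst high-intensity objects or normal cells, normal cells into healthy, pyknosed or fragmented nuclei, and pyknosed cells into mitotic or apoptotic, with tubulin, mitochondrial-mass and membrane-permeability phenotypes given as per cents of healthy-nucleus cells.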

[1] = 12 h, 1 µM, compound concentration 1 uM, replicate 1
[2] = 12 h, 1 µM, compound concentration 1 uM, replicate 2
[3] = 12 h, 10 µM, compound concentration 10 uM, replicate 1
[4] = 12 h, 10 µM, compound concentration 10 uM, replicate 2
[5] = 24 h, 1 µM, compound concentration 1 uM, replicate 1
[6] = 24 h, 1 µM, compound concentration 1 uM, replicate 2
[7] = 24 h, 10 µM, compound concentration 10 uM, replicate 1
[8] = 24 h, 10 µM, compound concentration 10 uM, replicate 2
[9] = 48 h, 1 µM, compound concentration 1 uM, replicate 1
[10] = 48 h, 1 µM, compound concentration 1 uM, replicate 2
[11] = 48 h, 10 µM, compound concentration 10 uM, replicate 1
[12] = 48 h, 10 µM, compound concentration 10 uM, replicate 2

In the case of `CCCCCNC(=N)N/N=C/c1c[nH]c2ccc(OC)cc12.O=C(O)/C=C\C(=O)O` [TEGASEROD MALEATE], the “Population Apoptotic (%)” value [1] is reported as 65%, the “Population Fragmented Nuclei (%)” value [1] is reported as 25% and the “Population Healthy Nuclei (%)” value [1] is reported as 47%. The “Population Hoechst High Intensity Objects (%)” value [1] was 8%, the “Population Membrane Permeable-Phenotype (%)” value [1] was 10% and the “Population Mitochondria Different-Phenotype (%)” value [1] was 0%. The “Population Mitotic Cells (%)” value [1] was 34%, the “Population Normal (%)” value [1] was 91% and the “Population Pyknosed Nuclei (%)” value [1] was 27%. The “Population Tubulin-Different-Phenotype (%)” value [1] was 22%, the “Total Cell Count” value [1] was 114 and the “Population Apoptotic (%)” value [2] was 20%. For the same compound, the “Population Fragmented Nuclei (%)” value [2] was 12%, the “Population Healthy Nuclei (%)” value [2] was 79% and the “Population Hoechst High Intensity Objects (%)” value [2] was 3%. For the same compound, the “Population Membrane Permeable-Phenotype (%)” value [2] was 4%, the “Population Mitochondria Different-Phenotype (%)” value [2] was 22% and the “Population Mitotic Cells (%)” value [2] was 80%. For the same compound, the “Population Normal (%)” value [2] was 96%, the “Population Pyknosed Nuclei (%)” value [2] was 8% and the “Population Tubulin-Different-Phenotype (%)” value [2] was 14%. For the same compound, the “Total Cell Count” value [2] was 74, the “Population Apoptotic (%)” value [3] was 50% and the “Population Fragmented Nuclei (%)” value [3] was 34%. The “Population Healthy Nuclei (%)” value [3] was 12%, the “Population Hoechst High Intensity Objects (%)” value [3] was 20% and the “Population Membrane Permeable-Phenotype (%)” value [3] was 6%. For the same compound, the “Population Mitochondria Different-Phenotype (%)” value [3] was 50%, the “Population Mitotic Cells (%)” value [3] was 49% and the “Population Normal (%)” value [3] was 80%. For the same compound, the “Population Pyknosed Nuclei (%)” value [3] was 52%, the “Population Tubulin-Different-Phenotype (%)” value [3] was 62% and the “Total Cell Count” value [3] was 155. For the same compound, the “Population Apoptotic (%)” value [4] was 100%, the “Population Fragmented Nuclei (%)” value [4] was 22% and the “Population Healthy Nuclei (%)” value [4] was 3%. For the same compound, the “Population Hoechst High Intensity Objects (%)” value [4] was 35%, the “Population Membrane Permeable-Phenotype (%)” value [4] was 100% and the “Population Mitochondria Different-Phenotype (%)” value [4] was 100%. The “Population Mitotic Cells (%)” value [4] was 0%, the “Population Normal (%)” value [4] was 64% and the “Population Pyknosed Nuclei (%)” value [4] was 73%. The “Population Tubulin-Different-Phenotype (%)” value [4] was 100%, the “Total Cell Count” value [4] was 64 and the “Population Apoptotic (%)” value [5] was 52%. The “Population Fragmented Nuclei (%)” value [5] was 24%, the “Population Healthy Nuclei (%)” value [5] was 56% and the “Population Hoechst High Intensity Objects (%)” value [5] was 10%. For the same compound, the “Population Membrane Permeable-Phenotype (%)” value [5] was 15%, the “Population Mitochondria Different-Phenotype (%)” value [5] was 1% and the “Population Mitotic Cells (%)” value [5] was 47%. The “Population Normal (%)” value [5] was 90%, the “Population Pyknosed Nuclei (%)” value [5] was 18% and the “Population Tubulin-Different-Phenotype (%)” value [5] was 35%. For the same compound, the “Total Cell Count” value [5] was 100, the “Population Apoptotic (%)” value [6] was 87% and the “Population Fragmented Nuclei (%)” value [6] was 10%. The “Population Healthy Nuclei (%)” value [6] was 77%, the “Population Hoechst High Intensity Objects (%)” value [6] was 5% and the “Population Membrane Permeable-Phenotype (%)” value [6] was 5%. For the same compound, the “Population Mitochondria Different-Phenotype (%)” value [6] was 21%, the “Population Mitotic Cells (%)” value [6] was 12% and the “Population Normal (%)” value [6] was 94%. For the same compound, the “Population Pyknosed Nuclei (%)” value [6] was 12%, the “Population Tubulin-Different-Phenotype (%)” value [6] was 7% and the “Total Cell Count” value [6] was 89. The “Population Apoptotic (%)” value [7] was 74%, the “Population Fragmented Nuclei (%)” value [7] was 39% and the “Population Healthy Nuclei (%)” value [7] was 7%. The “Population Hoechst High Intensity Objects (%)” value [7] was 18%, the “Population Membrane Permeable-Phenotype (%)” value [7] was 12% and the “Population Mitochondria Different-Phenotype (%)” value [7] was 37%. For the same compound, the “Population Mitotic Cells (%)” value [7] was 25%, the “Population Normal (%)” value [7] was 81% and the “Population Pyknosed Nuclei (%)” value [7] was 53%. The “Population Tubulin-Different-Phenotype (%)” value [7] was 75%, the “Total Cell Count” value [7] was 133 and the “Population Apoptotic (%)” value [8] was 100%. The “Population Fragmented Nuclei (%)” value [8] was 44%, the “Population Healthy Nuclei (%)” value [8] was 26% and the “Population Hoechst High Intensity Objects (%)” value [8] was 39%. The “Population Membrane Permeable-Phenotype (%)” value [8] was 100%, the “Population Mitochondria Different-Phenotype (%)” value [8] was 100% and the “Population Mitotic Cells (%)” value [8] was 0%. The “Population Normal (%)” value [8] was 60%, the “Population Pyknosed Nuclei (%)” value [8] was 28% and the “Population Tubulin-Different-Phenotype (%)” value [8] was 100%. For the same compound, the “Total Cell Count” value [8] was 70, the “Population Apoptotic (%)” value [9] was 50% and the “Population Fragmented Nuclei (%)” value [9] was 37%. For the same compound, the “Population Healthy Nuclei (%)” value [9] was 58%, the “Population Hoechst High Intensity Objects (%)” value [9] was 15% and the “Population Membrane Permeable-Phenotype (%)” value [9] was 10%. The “Population Mitochondria Different-Phenotype (%)” value [9] was 1%, the “Population Mitotic Cells (%)” value [9] was 50% and the “Population Normal (%)” value [9] was 84%. For the same compound, the “Population Pyknosed Nuclei (%)” value [9] was 4%, the “Population Tubulin-Different-Phenotype (%)” value [9] was 24% and the “Total Cell Count” value [9] was 115. For the same compound, the “Population Apoptotic (%)” value [10] was 66%, the “Population Fragmented Nuclei (%)” value [10] was 23% and the “Population Healthy Nuclei (%)” value [10] was 72%. The “Population Hoechst High Intensity Objects (%)” value [10] was 18%, the “Population Membrane Permeable-Phenotype (%)” value [10] was 12% and the “Population Mitochondria Different-Phenotype (%)” value [10] was 3%. For the same compound, the “Population Mitotic Cells (%)” value [10] was 33%, the “Population Normal (%)” value [10] was 81% and the “Population Pyknosed Nuclei (%)” value [10] was 3%. For the same compound, the “Population Tubulin-Different-Phenotype (%)” value [10] was 44%, the “Total Cell Count” value [10] was 94 and the “Population Apoptotic (%)” value [11] was 76%. The “Population Fragmented Nuclei (%)” value [11] was 48%, the “Population Healthy Nuclei (%)” value [11] was 20% and the “Population Hoechst High Intensity Objects (%)” value [11] was 33%. The “Population Membrane Permeable-Phenotype (%)” value [11] was 17%, the “Population Mitochondria Different-Phenotype (%)” value [11] was 23% and the “Population Mitotic Cells (%)” value [11] was 23%. For the same compound, the “Population Normal (%)” value [11] was 66%, the “Population Pyknosed Nuclei (%)” value [11] was 30% and the “Population Tubulin-Different-Phenotype (%)” value [11] was 64%. The “Total Cell Count” value [11] was 127, the “Population Apoptotic (%)” value [12] was 85% and the “Population Fragmented Nuclei (%)” value [12] was 52%. The “Population Healthy Nuclei (%)” value [12] was 15%, the “Population Hoechst High Intensity Objects (%)” value [12] was 45% and the “Population Membrane Permeable-Phenotype (%)” value [12] was 30%. For the same compound, the “Population Mitochondria Different-Phenotype (%)” value [12] was 50%, the “Population Mitotic Cells (%)” value [12] was 15% and the “Population Normal (%)” value [12] was 54%. For the same compound, the “Population Pyknosed Nuclei (%)” value [12] was 31%, the “Population Tubulin-Different-Phenotype (%)” value [12] was 80% and the “Total Cell Count” value [12] was 115.
